IDH1 mut inh: inhibitors of human IDH1 R132H. IDH1 R132H reductase, diaphorase/resazurin fluorescence, 60 min. 0.18% of 70,000 active. inhibition, % at 10 µM; in the data active = inhibition above about 34%; inconclusive = no clear call, values can overlap the other calls; inactive = below about 11%;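 also: 0% = DMSO and 100% = no enzyme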
KDM4C inh: blocks human GASC-1 (KDM4C) demethylase activity. inhibition, % at 12.5 µM. AID 720574. 0.15% of 96,000 active. Q9H3R0. GST-KDM4C 2-372, H3K9me3 peptide, LANCE TR-FRET;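 active = mean replicate inhibition above about 25%, with at least 55% of replicates also reaching it, limit read from the data, passing the limit was not always enough; inconclusive = only one of those two conditions met; inactive = neither condition met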
Target sequence (Q9H3R0 2-372 limits assumed): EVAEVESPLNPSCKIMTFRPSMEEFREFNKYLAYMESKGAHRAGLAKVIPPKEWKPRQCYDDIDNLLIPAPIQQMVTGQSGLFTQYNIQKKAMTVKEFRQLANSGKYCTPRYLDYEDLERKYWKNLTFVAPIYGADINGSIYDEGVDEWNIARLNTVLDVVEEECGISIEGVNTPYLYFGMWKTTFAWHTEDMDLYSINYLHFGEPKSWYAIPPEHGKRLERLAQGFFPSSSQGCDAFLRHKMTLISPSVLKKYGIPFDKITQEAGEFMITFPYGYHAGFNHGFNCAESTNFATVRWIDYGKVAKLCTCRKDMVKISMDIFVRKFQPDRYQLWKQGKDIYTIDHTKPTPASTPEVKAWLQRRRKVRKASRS
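Material: GST-tagged GASC-1 (JMJD2C) catalytic fragment, aa 2-372. Input: enzyme final amount 10 nM. Medium: HEPES buffer, pH 7.5, plus ascorbate. Reagent: H3K9me3 peptide substrate, Fe(II), 2-oxoglutarate. Doses: single dose. Times: reaction 30 min RT, detection step 1 h RT. Measured by: LANCE TR-FRET. Evaluation: Fall in 671/618 emission ratio as inhibition.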
Pf Dd2 growth: inhibitors of Plasmodium falciparum Dd2 growth | P. falciparum Dd2 growth, SYBR Green, 72 h; hits give low values | activity change, % at 10 µM | 2.3% of 94,000 active; in the data active = activity change below about -80%; inconclusive = no clear call, values can overlap the other calls
T cruzi growth-1: inhibitors of T. cruzi proliferation; T. cruzi beta-gal in NIH3T3, GalScreen luminescence, 90 h; inhibition, % at 8.34 µM; 5.9% of 77,000 active;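 active = mean inhibition above about 93%, with at least 55% of replicates each passing it, limit read from the data, passing the limit was not always enough; inconclusive = only one of those two conditions holds; inactive = neither condition holds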
T cruzi growth-2: inhibitors of T. cruzi proliferation; T. cruzi beta-gal in NIH3T3, GalScreen luminescence, 90 h; inhibition, % at 8.35 µM; AID 651739; shares compounds with T cruzi growth-1; 72% of 5,600 active;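 active = mean replicate inhibition above about 95% and at least 55% of replicates individually reaching it, limit read from the data; inconclusive = only one of the two criteria is met; inactive = neither criterion is met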
T cruzi growth-3: inhibitors of T. cruzi proliferation; T. cruzi beta-gal in NIH3T3, GalScreen luminescence, 90 h; 21% of 5,600 active; shares compounds with T cruzi growth-1; inhibition, % at 2.09 µM;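 active = mean inhibition above about 95%, with at least 55% of replicates also reaching it, limit read from the data; inconclusive = meets just one of the two conditions; inactive = meets neither condition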;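 also: plate controls were neutral control median for no effect and positive control median for full effect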
NIH3T3 tox: kills mouse NIH/3T3 fibroblasts; 14% of 5,600 active; cytotoxicity (signal decrease), % at 8.35 µM; shares compounds with T cruzi growth-1; NIH/3T3 viability, CellTiter-Glo ATP luminescence, 90 h;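 active = mean signal decrease across replicates above about 35% based on untreated-well scatter, with enough replicates individually passing, limit read from the data; inconclusive = no rule stated though some were filed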;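 also: 0% = median of neutral control wells and 100% = median of positive control wells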
3T3 cytotox 2: kills mouse NIH/3T3 fibroblasts; shares compounds with T cruzi growth-1; NIH/3T3 viability, CellTiter-Glo ATP luminescence, 90 h; inhibition, % at 24.9 µM; 56% of 5,600 active; AID 651744;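 active = mean loss of cell viability signal at or above a set limit, and enough replicates individually reaching it; inconclusive = meets only the mean limit or only the replicate share; inactive = meets neither condition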;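 also: 0% = median of neutral control wells and 100% = median of positive control wells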
An asterisk follows results filed as active; ? = inconclusive; nt = not tested or not shown; ! = not active in a repeat. Hits are enriched below; roughly 5.8% of the tested compounds scored in any of these assays.

SMILES	IDH1 mut inh	KDM4C inh	Pf Dd2 growth	T cruzi growth-1	T cruzi growth-2	T cruzi growth-3	NIH3T3 tox	3T3 cytotox 2
CCOC(=O)CN(C)C1=NS(=O)(=O)c2ccccc21	0	nt	nt	nt	nt	nt	nt	nt
O=C(C1CC1)N1CCCCN2[C@@H](CO)[C@H](c3ccc(C#CC4(O)CCCC4)cc3)[C@@H]2C1	nt	nt	20	77	nt	nt	nt	nt
CC(C)CC#Cc1ccc2c(c1)O[C@@H](CN(C)Cc1cccnc1)[C@@H](C)CN([C@@H](C)CO)S2(=O)=O	10	-1	nt	108*	108*	90	30	107*
CN(C)CC#Cc1ccc([C@@H]2[C@@H](CO)N3CCCCN(C(=O)Nc4cc(F)ccc4F)C[C@H]23)cc1	nt	4	-4	100*	?	45	8	28*
COc1ccc(NC(=O)N(C)C[C@H]2Oc3cc(-c4ccc(C)cc4)ccc3S(=O)(=O)N([C@H](C)CO)C[C@@H]2C)cc1	-2	-3	-80	114*	95	26	29	27
CN1C[C@@H](O)COC[C@@H]2O[C@H](CC(=O)N3CCN(c4ccccc4)CC3)CC[C@H]21	nt	1	-28	109*	90	71	-3	-4
Cc1ccccc1S(=O)(=O)N1CCCCN2[C@H](CO)[C@H](c3ccc(-c4cccc(F)c4)cc3)[C@@H]2C1	nt	-2	-14	81	nt	nt	nt	nt
Cc1nnc(SCc2nc(-c3ccc(Br)cc3)no2)n1-c1ccccc1	0	nt	nt	nt	nt	nt	nt	nt
O=C(C[C@H]1CC[C@H]2[C@@H](COC[C@@H](O)CN2Cc2ccc3c(c2)OCO3)O1)Nc1ccc(-c2ccccc2)cc1	nt	4	-40	113*	99*	85	31	69*
C[C@@H]1CCCCO[C@@H](CN(C)S(=O)(=O)c2cn(C)cn2)[C@H](C)CN([C@H](C)CO)C(=O)c2cc(NS(C)(=O)=O)ccc2O1	-5	0	40	33	nt	nt	nt	nt
CS(=O)(=O)N1CCCCN2[C@H](CO)[C@@H](c3ccc(C#Cc4ccccn4)cc3)[C@H]2C1	nt	2	9	?	91	9	-6	2
CCOc1cc(C2c3c(oc4ccc(F)cc4c3=O)C(=O)N2CCc2ccc(OC)cc2)ccc1O (stereo not given)	0	nt	nt	nt	nt	nt	nt	nt
Cc1ccc(-n2c(C)nnc2SCC(=O)Nc2cccc(C)c2C)cc1	0	nt	nt	nt	nt	nt	nt	nt
Cc1noc(C)c1S(=O)(=O)N(C)C[C@H]1OCCCC[C@H](C)Oc2ccc(NC(=O)Nc3ccccc3)cc2C(=O)N([C@H](C)CO)C[C@@H]1C	nt	-2	-4	nt	nt	nt	nt	nt
C[C@@H]1CCCCO[C@H](CN(C)S(=O)(=O)c2ccc(Cl)cc2)[C@@H](C)CN([C@@H](C)CO)C(=O)c2cc(NC(=O)NC3CCCCC3)ccc2O1	nt	0	nt	101*	105*	84	17	33*
C[C@@H]1CN([C@H](C)CO)S(=O)(=O)c2ccc(-c3ccc(C#N)cc3)cc2O[C@H]1CN(C)C(=O)Nc1cc(F)ccc1F	nt	15	-56	109*!	78	53	81*	83*
C[C@@H]1CCCCO[C@H](CN(C)Cc2ccccc2)[C@@H](C)CN([C@H](C)CO)C(=O)c2cc(NC(=O)Nc3ccc(F)cc3)ccc2O1	13	-1	26	66	nt	nt	nt	nt
CO[C@H]1CN(C)C(=O)c2cc(NC(=O)C3CC3)ccc2OC[C@H](C)N(Cc2cc(F)ccc2F)C[C@@H]1C	0	-1	-77	97*	108*	25	21	45*
O=C(C[C@@H]1CC[C@@H]2[C@H](COC[C@@H](O)CN2C(=O)Nc2ccc(Cl)c(Cl)c2)O1)NCc1ccc(Cl)c(Cl)c1	nt	0	-16	109*	91	97*	3	90*
COC(=O)c1ccccc1NC(=O)c1cc(-c2ccccn2)nc2c(C)c(Cl)ccc12	0	nt	nt	nt	nt	nt	nt	nt
NC(=O)CSc1nc2ccccc2n1CC(=O)N1CCCCC1	0	nt	nt	nt	nt	nt	nt	nt
CCn1c2ccccc2c2cc(NC(=O)CCN3C(=O)c4ccccc4C3=O)ccc21	0	nt	nt	nt	nt	nt	nt	nt
C/C=C/c1ccc([C@H]2[C@@H](CNC(=O)C3CC3)N(C(=O)NCCC)[C@H]2CO)cc1	nt	-3	-11	97*	69	44	-21	-21
C=CC1C(=C)CCC2C1CCC1C(C)(C(=O)O)CCCC21C (stereo not given)	0	nt	nt	nt	nt	nt	nt	nt
CCc1cnc(N2[C@H](C#N)[C@H](c3ccc(C#CC(C)C)cc3)[C@H]2CO)s1	nt	-1	-13	107*	98*	108*	16	26*
SMILES	IDH1 mut inh	KDM4C inh	Pf Dd2 growth	T cruzi growth-1	T cruzi growth-2	T cruzi growth-3	NIH3T3 tox	3T3 cytotox 2
Cc1ccccc1N(CC(=O)Nc1cccc2ccccc12)S(C)(=O)=O	0	nt	nt	nt	nt	nt	nt	nt
C[C@@H]1CCCCO[C@H](CN(C)S(=O)(=O)c2ccc(F)cc2)[C@@H](C)CN([C@H](C)CO)C(=O)c2cc(NC(=O)Nc3ccc(C(F)(F)F)cc3)ccc2O1	1	nt	-71	103*	109*	79	16	51*
CN(C)CC#Cc1cccc(-c2nc(C(=O)NCCCN3CCOCC3)cc3c2[C@H](CCO)N(S(=O)C(C)(C)C)C3)c1 (stereo not given in full)	nt	nt	nt	105*	85	63	-18	-5
CC(C)C(NC=O)C(=O)OCC(O)C(O)C(O)C(O)COC(=O)C(NC=O)C(C)C (stereo not given)	0	nt	nt	nt	nt	nt	nt	nt
COc1ccc(C#Cc2ccc([C@@H]3[C@@H](CO)N4CCCCN(C(=O)Nc5ccc(F)cc5)C[C@H]34)cc2)cc1	nt	-1	-68	116*	97*	120*	123*	105*
CC(C)CC#Cc1ccc2c(c1)O[C@H](CN(C)C(=O)C1CCCCC1)[C@H](C)CN([C@H](C)CO)S2(=O)=O	nt	-1	-66	111*	99*	106*	63*	104*
COC(=O)c1ccccc1NC(=O)C(C)(C)Oc1ccc(Cl)cc1	0	nt	nt	nt	nt	nt	nt	nt
C[C@@H]1CN([C@@H](C)CO)C(=O)c2cccc(NC(=O)c3ccc(-c4nccs4)cc3)c2O[C@@H]1CN(C)Cc1ccc(-c2ccccc2)cc1	0	-4	-78	50	nt	nt	nt	nt
COc1ccc(C(C)(C)C)cc1NC(=S)Nc1ccc(S(=O)(=O)Nc2ncccn2)cc1	0	nt	nt	nt	nt	nt	nt	nt
Cc1ccccc1NC(=O)CSc1nc2cc3ccccc3cc2[nH]1	0	nt	nt	nt	nt	nt	nt	nt
